Like-named read-outs stand apart in the source and are kept apart here. Marks after values point to notes of the source that are not given here.
Columns and labels:
[1] = assay type: in vivo, human; details: single oral dose, fasted; for AUC / AUC(0-t) / half-life / Tmax: male, human, plasma, po; for AUC: AUC0‐∞; for AUC(0-t): AUClast, AUC24h; for Tmax: n=24, median (min-max)
Procedure, shortened: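 Healthy Japanese men aged 20–45 y with BMI 18.5 to <30.0 kg/m2, in an open-label randomized 2-period crossover. The 25-mg cohort was split into tablet→capsule and capsule→tablet sequences of 12, each a single fasted oral dose, with a washout of at least 28 days. Venous blood was drawn predose and 0.25–24 h post-dose. Plasma test compound was measured by validated LC-MS/MS (LLOQ 10.0 ng/mL). Parameters came from individual concentration-time profiles (AUClast = AUC24h), giving tablet/capsule geometric mean ratios.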

[2] = Safety and tolerability assessment in the phase 1 study; assay type: in vivo, human; details: single oral dose 25 or 50 mg, tablet and capsule
Procedure, shortened: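 Healthy Japanese men received single fasted oral 25- or 50-mg tablet and capsule doses in a crossover design, confined at the site around each dose. The safety set was all subjects given at least 1 dose. Adverse events were assessed by clinical interview, physical examination, 12-lead ECG and routine laboratory tests from start of treatment to end of follow-up. Each was coded by MedDRA 17.0 (Japanese) and graded for severity, seriousness and causality.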

[3] = system: CYP2C8; details: in vitro; cited from earlier work
[4] = system: CYP2C9; details: in vitro; cited from earlier work
[5] = cited from earlier work

`Cc1c(Cl)c(C)[n+]([O-])c(Cl)c1-c1noc(-c2cc(O)c(O)c([N+](=O)[O-])c2)n1` [Opicapone] showed an AUC ([1]; 25 mg, opicapone 25 mg tablet, n=23, mean ± SD) of 2530 ± 581 ng·h/mL, an AUC(0-t) ([1]; 25 mg, opicapone 25 mg tablet, n=24, mean ± SD) of 2480 ± 586 ng·h/mL and a half-life ([1]; 25 mg, t1/2, opicapone 25 mg tablet, n=23, mean ± SD) of 0.729 ± 0.173 h. The Tmax ([1]; 25 mg, opicapone 25 mg tablet) was 2 h, the AUC ([1]; 50 mg, opicapone 50 mg capsule, n=23, mean ± SD) was 4210 ± 1620 ng·h/mL and the AUC(0-t) ([1]; 50 mg, opicapone 50 mg capsule, n=24, mean ± SD) was 4080 ± 1650 ng·h/mL. For the same compound, the half-life ([1]; 50 mg, t1/2, opicapone 50 mg capsule, n=23, mean ± SD) was 1.18 ± 0.477 h, the Tmax ([1]; 50 mg, opicapone 50 mg capsule) was 2 h and the CL/F ([1]; opicapone 25 mg capsule, n=24, mean ± SD) was 12.9 ± 5.31 L/h. For the same compound, the CL/F ([1]; opicapone 25 mg tablet, n=23, mean ± SD) was 10.6 ± 3.50 ^b L/h, the “Geometric Mean Ratio (Tablets/Capsules) of AUC0‐∞” value ([1]; opicapone 25 mg, n=24) was 1.19 and the “Geometric Mean Ratio (Tablets/Capsules) of AUClast” value ([1]; opicapone 25 mg, n=24) was 1.18. For the same compound, the “Geometric Mean Ratio (Tablets/Capsules) of Cmax” value ([1]; opicapone 25 mg, n=24) was 1.24, the CL/F ([1]; opicapone 50 mg capsule, n=23, mean ± SD) was 13.6 ± 5.09 ^b L/h and the CL/F ([1]; opicapone 50 mg tablet, n=23, mean ± SD) was 10.4 ± 3.20 L/h. For the same compound, the “Geometric Mean Ratio (Tablets/Capsules) of AUC0‐∞” value ([1]; opicapone 50 mg, n=23) was 1.27, the “Geometric Mean Ratio (Tablets/Capsules) of AUClast” value ([1]; opicapone 50 mg, n=24) was 1.28 and the “Geometric Mean Ratio (Tablets/Capsules) of Cmax” value ([1]; opicapone 50 mg, n=24) was 1.42. The Serious adverse events ([2]; any group, study period) was “no serious adverse events”, the Tolerability ([2]; healthy Japanese subjects) was “well tolerated” and the CYP2C8 inhibition [3] was “weak, reversible inhibitor”. The CYP2C9 inhibition [4] was “weak, reversible inhibitor”.

For `Cc1nc(Cl)c(-c2noc(-c3cc(O)c(O)c([N+](=O)[O-])c3)n2)c(C)c1Cl` [BIA 9–1079], the half-life of metabolite ([5]; not assessed in this study) is listed as “short”.

For `Cc1c(Cl)c(C)[n+]([O-])c(Cl)c1-c1noc(-c2cc(OS(=O)(=O)O)c(O)c([N+](=O)[O-])c2)n1` [BIA 9–1103], the half-life of metabolite ([5]; especially following repeated dosing) is given as “relatively long”.

Source: paper PMC7891373 (Clinical Pharmacology in Drug Development, 2020)
